Converted amounts (≈) assume the structure as drawn.
What was measured:
Bacillus = test: Antibacterial activity against Bacillus proteus ATCC 13315 after 24 hrs by twofold serial dilution method; type: functional; conditions: ATCC 13315, 24 h
Summary of the method: (§1)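 Bacterial strains: S. aureus ATCC 25923, B. subtilis ATCC 21216, M. luteus ATCC 4698, E. coli JM109, P. aeruginosa ATCC 27853, B. proteus ATCC 13315. MICs by two-fold broth microdilution in 96-well plates per NCCLS. Chloromycin and Norfloxacin served as positive controls.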

Pseudomonas aeruginosa = test: Antibacterial activity against Pseudomonas aeruginosa ATCC 27853 after 24 hrs by twofold serial dilution method; type: functional; conditions: ATCC 27853, 24 h; summary of the method: as §1
Candida = test: Antifungal activity against Candida mycoderma ATCC 96918 after 24 hrs by micro broth dilution method; type: functional; conditions: ATCC 96918, 24 h
Summary of the method: (§2)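 Fungi: C. albicans ATCC 76615 and C. mycoderma ATCC 96918. MICs by two-fold broth microdilution in 96-well plates per NCCLS. Fluconazole served as positive control.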

Candida albicans = test: Antifungal activity against Candida albicans ATCC 76615 after 24 hrs by micro broth dilution method; type: functional; conditions: ATCC 76615, 24 h; summary of the method: as §2
Micrococcus luteus = test: Antibacterial activity against Micrococcus luteus ATCC 4698 after 24 hrs by twofold serial dilution method; type: functional; conditions: ATCC 4698, 24 h; summary of the method: as §1
Staphylococcus aureus [1] = test: Antibacterial activity against methicillin-resistant staphylococcus aureus N315 after 24 hrs by twofold serial dilution method; type: functional; conditions: N315, 24 h
Summary of the method: (§3)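 Two-fold broth microdilution per NCCLS recommendations. The MIC was read as the minimum inhibitory concentration. Chloromycin and Norfloxacin served as positive controls. Strains were Bacillus typhi (Gram-negative panel) and methicillin-resistant S. aureus N315.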

Salmonella typhi = test: Antibacterial activity against Bacillus typhi after 24 hrs by twofold serial dilution method; type: functional, Salmonella enterica subsp. enterica serovar Typhi; conditions: Salmonella enterica; summary of the method: as §3
Bacillus subtilis = test: Antibacterial activity against Bacillus subtilis ATCC 21216 after 24 hrs by twofold serial dilution method; type: functional; conditions: ATCC 21216, 24 h; summary of the method: as §1
Escherichia coli = test: Antibacterial activity against Escherichia coli JM109 after 24 hrs by twofold serial dilution method; type: functional; conditions: JM109, 24 h; summary of the method: as §1
Staphylococcus aureus [2] = test: Antibacterial activity against Staphylococcus aureus ATCC 25923 after 24 hrs by twofold serial dilution method; type: functional; conditions: ATCC 25923, 24 h; summary of the method: as §1

Row | SMILES | MIC (Bacillus) [µg/mL] | MIC (Pseudomonas aeruginosa) [µg/mL] | MIC (Candida) [µg/mL] | MIC (Candida albicans) [µg/mL] | MIC (Micrococcus luteus) [µg/mL] | MIC (Staphylococcus aureus [1]) [µg/mL] | MIC (Salmonella typhi) [µg/mL] | MIC (Bacillus subtilis) [µg/mL] | MIC (Escherichia coli) [µg/mL] | MIC (Staphylococcus aureus [2]) [µg/mL]
1 | O=C(/C(=C/c1ccccc1)n1cncn1)c1ccc(F)cc1F | 64 (≈ 206 µM) | 128 (≈ 411 µM) | 64 (≈ 206 µM) | 128 (≈ 411 µM) | 64 (≈ 206 µM) | 64 (≈ 206 µM) | 32 (≈ 103 µM) | 64 (≈ 206 µM) | 32 (≈ 103 µM) | 32 (≈ 103 µM)
2 | O=C(/C(=C/c1ccccc1)n1cncn1)c1ccc(N2CCOCC2)cc1N1CCOCC1 | 64 (≈ 144 µM) | 128 (≈ 287 µM) | 64 (≈ 144 µM) | 128 (≈ 287 µM) | 64 (≈ 144 µM) | 64 (≈ 144 µM) | 32 (≈ 71.8 µM) | 64 (≈ 144 µM) | 32 (≈ 71.8 µM) | 32 (≈ 71.8 µM)
3 | O=C(/C(=C/c1ccccc1)n1cncn1)c1ccc(N2CCCCC2)cc1N1CCCCC1 | 64 (≈ 145 µM) | 128 (≈ 290 µM) | 16 (≈ 36.2 µM) | 16 (≈ 36.2 µM) | 64 (≈ 145 µM) | 32 (≈ 72.5 µM) | 32 (≈ 72.5 µM) | 32 (≈ 72.5 µM) | 64 (≈ 145 µM) | 16 (≈ 36.2 µM)
4 | OC(Cn1cncn1)(Cn1cncn1)c1ccc(F)cc1F [FLUCONAZOLE] | – | – | 4 (≈ 13.1 µM) | 1 (≈ 3.27 µM) | – | – | – | – | – | –
5 | O=C(/C(=C/c1ccccc1)n1cncn1)c1ccc(N2CCCC2)cc1N1CCCC1 | 32 (≈ 77.4 µM) | 32 (≈ 77.4 µM) | 4 (≈ 9.67 µM) | 8 (≈ 19.3 µM) | 16 (≈ 38.7 µM) | 16 (≈ 38.7 µM) | 8 (≈ 19.3 µM) | 16 (≈ 38.7 µM) | 32 (≈ 77.4 µM) | 32 (≈ 77.4 µM)
6 | O=C(/C(=C/c1ccc(Cl)cc1)n1cncn1)c1ccc(F)cc1F | 64 (≈ 185 µM) | 128 (≈ 370 µM) | 16 (≈ 46.3 µM) | 16 (≈ 46.3 µM) | 64 (≈ 185 µM) | 32 (≈ 92.6 µM) | 32 (≈ 92.6 µM) | 32 (≈ 92.6 µM) | 64 (≈ 185 µM) | 16 (≈ 46.3 µM)
7 | O=C(N[C@H](CO)[C@H](O)c1ccc([N+](=O)[O-])cc1)C(Cl)Cl [CHLORAMPHENICOL] | 32 (≈ 99 µM) | 32 (≈ 99 µM) | – | – | 8 (≈ 24.8 µM) | 16 (≈ 49.5 µM) | 32 (≈ 99 µM) | 32 (≈ 99 µM) | 32 (≈ 99 µM) | 16 (≈ 49.5 µM)
8 | Cc1ccc(/C=C(/C(=O)c2ccc(F)cc2F)n2cncn2)cc1 | 64 (≈ 197 µM) | 16 (≈ 49.2 µM) | 16 (≈ 49.2 µM) | 16 (≈ 49.2 µM) | 64 (≈ 197 µM) | 32 (≈ 98.4 µM) | 64 (≈ 197 µM) | 64 (≈ 197 µM) | 32 (≈ 98.4 µM) | 32 (≈ 98.4 µM)
9 | O=C(/C(=C/c1ccccc1)n1cncn1)c1ccc(F)cc1N1CCCC1 | 16 (≈ 44.1 µM) | 16 (≈ 44.1 µM) | 256 (≈ 706 µM) | 32 (≈ 88.3 µM) | 16 (≈ 44.1 µM) | 16 (≈ 44.1 µM) | 4 (≈ 11 µM) | 8 (≈ 22.1 µM) | 8 (≈ 22.1 µM) | 16 (≈ 44.1 µM)

Reference: ChEMBL document CHEMBL3098086, “Synthesis and biological evaluation of α-triazolyl chalcones as a new type of potential antimicrobial agents and their interaction with calf thymus DNA and human serum albumin” (Eur J Med Chem, 2014)
